Results on two compounds are retold here after paper PMC5488126 (CPT: Pharmacometrics & Systems Pharmacology, 2017).

The test system of data set [1] is platelet counts. The note with it: human, BM dysfunction simulations. The method, boiled down:
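The Friberg platelet model was extended with a capacity term fr on the proliferating compartment. fr rose linearly from a baseline fraction of 0.65 (initial Circ0 61.2 ×10⁹/L) over recovery durations of 1 h and 10, 30, 100, 300 and 1,000 days. Runs used slope 0 (recovery only) or 0.45 with 300 mg q.d. for 98 days. Schedules compared over 300-day recovery were 300 mg q.d. continuous, b.i.d. 3 on 4 off, and q.d. 7 on 7 off. fr was also varied from 0.25 to 1.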

A short description of data set [2]: Rat PK model of AZD5153 plasma concentrations. In kind it is in vivo, Han Wistar rat. The following applies: oral, population typical estimate (RSE), estimated from observed data. The method, boiled down:
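Female Han Wistar rats, 9–10 weeks old, were dosed orally in 0.5% hydroxymethylcellulose with 0.1% Tween80. Plasma was taken 2 h postdose on days 1, 4 and 7 and measured by LC-MS/MS. Data were fitted to a one-compartment model with first-order absorption, with ka and clearance fixed from a separate toxicology study and volume estimated. Fitting used FOCE-ELS and included between-subject variability.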

The subject of a further data set is circulating platelets. Nature of the data set: Rat platelet count study fitted to myelosuppression model. The following applies: for platelet changes in rat: oral. In kind it is in vivo, Han Wistar rat.
The test system of data set [3] is platelet counts. Nature of the data set: Simulation of human platelet counts with healthy BM. The following applies: healthy simulations, converted from rat slope using fu.
The conditions of data set [4]: cited from earlier work.

As to `COc1nnc2ccc(N3CCC(c4ccc(OCCN5CCN(C)C(=O)[C@H]5C)cc4)CC3)nn12` [AZD5153, (3R)‐4‐[2‐[4‐[1‐(3‐methoxy‐[1,2,4]triazolo[4,3‐b]pyridazin‐6‐yl)‐4‐piperidyl]phenoxy]ethyl]‐1,3‐dimethyl‐piperazin‐2‐one], in the data set on platelet counts [1], the “Recovery +drug induced myelosuppression: slopeAZD5153” value is on record as 0.45 1/(μmol/L). Moreover, the V in data set [2] was 0.39 (16) L/kg. Besides, the “platelet changes in rat” value is listed as “negligible platelet changes” with circulating platelets (0.1 mg/kg q.d.), “clear effects” in the data set with circulating platelets (1 mg/kg q.d.) and “clear effects” in the data set with circulating platelets (1.5 mg/kg b.i.d. (3 on 4 off)). For the same compound, the slopeAZD5153 with circulating platelets (rat platelet PD model, total concentrations, population typical estimate (RSE)) is listed as 0.09 (14) 1/(μmol/L); in the data set with platelet counts [3], 0.45 1/(μmol/L).
Regarding `Cc1sc2c(c1C)C(c1ccc(Cl)cc1)=N[C@@H](CC(=O)Nc1ccc(O)cc1)c1nnc(C)n1-2` [OTX015], the “frequency of severe TCP by pretreatment baseline” value in data set [4] (OTX015 phase 1 trial) is listed as “severe TCP was more frequent in patients with low platelet counts at pretreatment baseline”. In addition, the “dose-limiting toxicity in patients” value in data set [4] (phase I, nonleukemia hematological malignancies) is recorded as “thrombocytopenia (TCP) as a dose‐limiting toxicity (DLT)”.
